# Starred links: 1 amine or outer side, 2 acyl side, 3 side chain; linkers in the order of their positions; H or OH if unused. Non-standard residues stand in square brackets, D forms with d. Residues, ends and D or L forms follow the SMILES beside them. *: point of attachment. Desaminohistidyl = O=C(CCc1c[nH]cn1)*; NHCH2CHPh2 = c1ccc(C(CN*)c2ccccc2)cc1; NHCHPh2 = c1ccc(C(N*)c2ccccc2)cc1; pNA = O=[N+]([O-])c1ccc(N*)cc1; NHPhenethyl = c1ccc(CCN*)cc1; Suc = O=C(CCC(=O)[*:2])[*:1]; Isovaleryl = CC(C)CC(=O)*; Ac5c = NC1(C(=O)O)CCCC1; Api = NC1(C(=O)O)CCNCC1; Aib = CC(C)(N)C(=O)O; NHBn = c1ccc(CN*)cc1
# Biological target: T1, Peptidyl-prolyl cis-trans isomerase A (Homo sapiens, UniProt P62937)
# Assay: % inhibition of competitive binding, at 500 uM, against human Peptidyl-prolyl isomerase activity using uncoupled assay
# Target sequence in this assay (P62937 whole entry, looked up): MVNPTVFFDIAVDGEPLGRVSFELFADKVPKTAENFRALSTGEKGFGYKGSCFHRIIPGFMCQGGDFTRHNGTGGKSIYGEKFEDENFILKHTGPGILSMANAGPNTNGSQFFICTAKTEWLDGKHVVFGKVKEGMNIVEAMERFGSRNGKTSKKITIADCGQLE
row,Compound,inhibition
1,CC(=O)N[C@H](C(=O)N[C@@H](Cc1c[nH]cn1)C(=O)N[C@@H](C)C(=O)NCC(=O)N1CCC[C@H]1C(=O)NC1(C(=O)N[C@@H](C)C(N)=O)CCCC1)C(C)C (Ac-VHAGP[Ac5c]A-NH2),52%

# Biological target: T1, Peptidyl-prolyl cis-trans isomerase A
# Assay: 50% inhibitory concentration of competitive binding against human Peptidyl-prolyl isomerase activity using uncoupled assay
# How it was run: (§1)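 Recombinant human hCyp-18 (expressed in E. coli M15, ion-exchange purified), 16 nM in 35 mM Hepes pH 7.8, preincubated 2 min with peptides added from DMSO stocks (100 µM to 100 mM). Substrate Suc-Ala-Ala-Pro-Phe-DFA in TFE/0.47 M LiCl added to a final 200 µM. Uncoupled cis/trans isomerization followed by absorbance at 246 nm, 10 °C, over 6 min. Pseudo-first-order k_obs taken from 0.05–0.5 min data, activity expressed relative to uncatalyzed rate, n = 2.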
# Target sequence in this assay (P62937 whole entry): as the sequence (P62937 whole entry, looked up) above
row,Compound,IC50
1,CC[C@H](C)[C@H](NC(=O)[C@@H]1CCCN1C(=O)CNC(=O)[C@H](C)NC(=O)[C@H](Cc1c[nH]cn1)NC(=O)[C@@H](N)C(C)C)C(=O)N[C@@H](C)C(N)=O,2100 µM
2,CC(=O)N[C@H](C(=O)N[C@@H](Cc1c[nH]cn1)C(=O)N[C@@H](C)C(=O)NCC(=O)N1CCC[C@H]1C(=O)N[C@H](C(=O)N[C@H](C)C(N)=O)c1ccccc1)C(C)C,820 µM
3,CC(=O)N[C@H](C(=O)N[C@@H](Cc1cnc[nH]1)C(=O)N[C@@H](C)C(=O)NCC(=O)N1CCC[C@H]1C(=O)N[C@H](C(=O)N[C@@H](C)C(N)=O)C(C)C)C(C)C,1500 µM
4,CC(=O)N[C@H](C(=O)N[C@@H](Cc1cnc[nH]1)C(=O)N[C@@H](C)C(=O)NCC(=O)N1CCC[C@H]1C(=O)N[C@@H](C(=O)N[C@H](C)C(N)=O)c1ccccc1)C(C)C,970 µM
5,CC[C@H](C)[C@H](NC(=O)[C@@H]1CCCN1C(=O)CNC(=O)C(C)(C)NC(=O)[C@H](Cc1c[nH]cn1)NC(=O)[C@@H](NC(C)=O)C(C)C)C(=O)N[C@@H](C)C(N)=O,760 µM
6,CC(=O)N[C@H](C(=O)N[C@@H](Cc1cnc[nH]1)C(=O)N[C@@H](C)C(=O)NCC(=O)N1CCC[C@H]1C(=O)N[C@@H](CCC(N)=O)C(=O)N[C@@H](C)C(N)=O)C(C)C,1300 µM
7,CC(=O)N[C@H](C(=O)N[C@@H](Cc1c[nH]cn1)C(=O)N[C@@H](C)C(=O)NCC(=O)N1CCC[C@H]1C(=O)NCC(=O)N[C@@H](C)C(N)=O)C(C)C,2800 µM
8,CC[C@H](C)[C@H](NC(=O)[C@@H]1CCCN1C(=O)CNC(=O)[C@H](C)NC(=O)[C@H](Cc1cnc[nH]1)NC(=O)[C@@H](NC(C)=O)C(C)C)C(=O)N[C@@H](C)C(N)=O,850 µM
9,CC[C@H](C)[C@H](NC(=O)[C@@H]1CCCN1C(=O)CNC(=O)[C@H](C)NC(=O)[C@H](Cc1c[nH]cn1)NC(C)=O)C(=O)NCc1ccccc1 (Ac-HAGPI-NHBn),280 µM
10,CC[C@H](C)[C@H](NC(=O)[C@@H]1CCCN1C(=O)CNC(=O)[C@H](C)NC(=O)[C@H](Cc1c[nH]cn1)NC(=O)[C@@H](NC(C)=O)C(C)C)C(=O)NCc1ccccc1 (Ac-VHAGPI-NHBn),115 µM
11,CC[C@H](C)[C@H](NC(=O)[C@@H]1CCCN1C(=O)CNC(=O)[C@H](C)NC(=O)[C@H](Cc1c[nH]cn1)NC(=O)[C@@H](NC(C)=O)C(C)C)C(=O)NC(c1ccccc1)c1ccccc1 (Ac-VHAGPI-NHCHPh2),1500 µM
12,CC(=O)N[C@H](C(=O)N[C@@H](Cc1cnc[nH]1)C(=O)N[C@@H](C)C(=O)NCC(=O)N1CCC[C@H]1C(=O)NC1(C(=O)N[C@@H](C)C(N)=O)CCCC1)C(C)C (Ac-VHAGP[Ac5c]A-NH2),680 µM
13,CC(=O)N[C@H](C(=O)N[C@@H](Cc1c[nH]cn1)C(=O)N[C@@H](C)C(=O)NCC(=O)N1CCC[C@H]1C(=O)NC(C)(C)C(=O)N[C@@H](C)C(N)=O)C(C)C (Ac-VHAGP[Aib]A-NH2),> 10000 µM
14,CC(=O)N[C@H](C(=O)N[C@@H](Cc1c[nH]cn1)C(=O)N[C@@H](C)C(=O)NCC(=O)N1CCC[C@H]1C(=O)NC1(C(=O)N[C@@H](C)C(N)=O)CCNCC1)C(C)C (Ac-VHAGP[Api]A-NH2),> 10000 µM
15,CC[C@H](C)[C@H](NC(=O)[C@@H]1CCCN1C(=O)CNC(=O)[C@H](C)NC(=O)CCc1cnc[nH]1)C(=O)NCc1ccccc1 (Desaminohistidyl-AGPI-NHBn),> 10000 µM
16,CC[C@H](C)[C@H](NC(=O)[C@@H]1CCCN1C(=O)CNC(=O)[C@H](C)NC(=O)[C@H](Cc1cnc[nH]1)NC(=O)[C@@H](N)C(C)C)C(=O)NCc1ccccc1 (H-VHAGPI-NHBn),260 µM
17,CC[C@H](C)[C@H](NC(=O)[C@@H]1CCCN1C(=O)CNC(=O)[C@H](C)NC(=O)[C@H](Cc1cnc[nH]1)NC(=O)CC(C)C)C(=O)NCc1ccccc1 (Isovaleryl-HAGPI-NHBn),6 µM
18,CC(C)CC(=O)N[C@@H](Cc1cnc[nH]1)C(=O)N[C@@H](C)C(=O)NCC(=O)N1CCC[C@H]1C(=O)NC1(C(=O)NCc2ccccc2)CCCC1 (Isovaleryl-HAGP[Ac5c]-NHBn),90 µM
19,CC[C@H](C)[C@H](NC(=O)[C@@H]1CCCN1C(=O)CNC(=O)C(C)(C)NC(=O)[C@H](Cc1cnc[nH]1)NC(=O)CC(C)C)C(=O)NCc1ccccc1 (Isovaleryl-H[Aib]GPI-NHBn),> 10000 µM
20,CC(C)CC(=O)N[C@@H](Cc1c[nH]cn1)C(=O)NC(C)(C)C(=O)NCC(=O)N1CCC[C@H]1C(=O)NC1(C(=O)NCc2ccccc2)CCCC1 (Isovaleryl-H[Aib]GP[Ac5c]-NHBn),500 µM
21,CC[C@H](C)[C@H](NC(=O)[C@@H]1CCCN1C(=O)CNC(=O)[C@H](C)NC(=O)[C@H](Cc1c[nH]cn1)NC(=O)[C@@H](NC(=O)CCC(=O)O)C(C)C)C(=O)N[C@@H](C)C(N)=O (Suc-VHAGPIA-NH2),1000 µM
22,Ac-VQAGPIA-NH2,2500 µM

# Biological target: T1, Peptidyl-prolyl cis-trans isomerase A
# Assay: % inhibition of competitive binding, at 500 uM, against hCyp-18 PPIase activity using uncoupled assay
# Target sequence in this assay (P62937 whole entry, looked up): as above
row,Compound,inhibition
1,CC[C@H](C)[C@H](NC(=O)[C@@H]1CCCN1C(=O)CNC(=O)[C@H](C)NC(=O)[C@H](Cc1c[nH]cn1)NC(=O)[C@@H](NC(C)=O)C(C)C)C(=O)NCC(c1ccccc1)c1ccccc1 (Ac-VHAGPI-NHCH2CHPh2),54%
2,CC[C@H](C)[C@H](NC(=O)[C@@H]1CCCN1C(=O)CNC(=O)[C@H](C)NC(=O)[C@H](Cc1c[nH]cn1)NC(=O)[C@@H](NC(C)=O)C(C)C)C(=O)NCCc1ccccc1 (Ac-VHAGPI-NHPhenethyl),55%
3,C[C@H](NC(=O)CCC(=O)O)C(=O)N[C@@H](C)C(=O)N1CCC[C@H]1C(=O)N[C@@H](Cc1ccccc1)C(=O)Nc1ccc([N+](=O)[O-])cc1 (Suc-AAPF-pNA),38%

# Biological target: T1, Peptidyl-prolyl cis-trans isomerase A
# Assay: % inhibition of competitive binding, at 500 uM, against human Peptidyl-prolyl isomerase
# How it was run: as §1
# Target sequence in this assay (P62937 whole entry, looked up): as above
row,Compound,inhibition
1,CC(=O)N[C@H](C(=O)N[C@@H](Cc1c[nH]cn1)C(=O)N[C@@H](C)C(=O)NCC(=O)N1CCC[C@H]1C(=O)N[C@H](C(=O)N[C@H](C)C(N)=O)c1ccccc1)C(C)C,43%
2,CC(=O)N[C@H](C(=O)N[C@@H](Cc1c[nH]cn1)C(=O)N[C@@H](C)C(=O)NCC(=O)N1CCC[C@H]1C(=O)NCC(=O)N[C@H](C)C(N)=O)C(C)C,28%
3,CC(=O)N[C@H](C(=O)N[C@@H](Cc1c[nH]cn1)C(=O)N[C@@H](C)C(=O)NCC(=O)N1CCC[C@H]1C(=O)N[C@@H](C(=O)N[C@H](C)C(N)=O)c1ccccc1)C(C)C,37%
4,CC(=O)N[C@H](C(=O)N[C@@H](Cc1c[nH]cn1)C(=O)N[C@@H](C)C(=O)NCC(=O)N1CCC[C@H]1C(=O)N[C@@H](CCC(N)=O)C(=O)N[C@H](C)C(N)=O)C(C)C,15%
5,CC(=O)N[C@H](C(=O)N[C@@H](Cc1c[nH]cn1)C(=O)N[C@@H](C)C(=O)NCC(=O)N1CCC[C@H]1C(=O)N[C@H](C(=O)N[C@H](C)C(N)=O)C(C)C)C(C)C,31%
6,CC[C@@H](C)[C@@H](NC(=O)[C@@H]1CCCN1C(=O)CNC(=O)C(C)(C)NC(=O)[C@H](Cc1c[nH]cn1)NC(=O)[C@@H](NC(C)=O)C(C)C)C(=O)N[C@H](C)C(N)=O,45%
7,CC[C@@H](C)[C@@H](NC(=O)[C@@H]1CCCN1C(=O)CNC(=O)[C@H](C)NC(=O)[C@H](Cc1c[nH]cn1)NC(=O)[C@@H](NC(C)=O)C(C)C)C(=O)N[C@H](C)C(N)=O,19%
8,CC[C@H](C)[C@H](NC(=O)[C@@H]1CCCN1C(=O)CNC(=O)[C@H](C)NC(=O)CCc1c[nH]cn1)C(=O)N[C@H](C)C(N)=O,20%
9,CC[C@H](C)[C@H](NC(=O)[C@@H]1CCCN1C(=O)CNC(=O)[C@H](C)NC(=O)[C@@H](N)Cc1c[nH]cn1)C(=O)N[C@H](C)C(=O)O,15%
10,CC[C@H](C)[C@H](NC(=O)[C@@H]1CCCN1C(=O)CNC(=O)[C@H](C)NC(=O)[C@H](Cc1c[nH]cn1)NC(=O)CC(C)C)C(=O)N[C@H](C)C(N)=O,76%
11,CC[C@H](C)[C@H](NC(=O)[C@@H]1CCCN1C(=O)CNC(=O)[C@H](C)NC(=O)[C@H](Cc1c[nH]cn1)NC(=O)[C@@H](N)C(C)C)C(=O)N[C@H](C)C(N)=O,11%
12,CC[C@H](C)[C@H](NC(=O)[C@@H]1CCCN1C(=O)CNC(=O)[C@H](C)NC(=O)[C@H](Cc1c[nH]cn1)NC(C)=O)C(=O)NCc1ccccc1 (Ac-HAGPI-NHBn),55%
13,CC[C@H](C)[C@H](NC(=O)[C@@H]1CCCN1C(=O)CNC(=O)[C@H](C)NC(=O)[C@H](Cc1c[nH]cn1)NC(=O)[C@@H](NC(C)=O)C(C)C)C(=O)NCc1ccccc1 (Ac-VHAGPI-NHBn),88%
14,CC[C@H](C)[C@H](NC(=O)[C@@H]1CCCN1C(=O)CNC(=O)[C@H](C)NC(=O)[C@H](Cc1c[nH]cn1)NC(=O)[C@@H](NC(C)=O)C(C)C)C(=O)NC(c1ccccc1)c1ccccc1 (Ac-VHAGPI-NHCHPh2),38%
15,CC[C@H](C)[C@H](NC(=O)[C@@H]1CCCN1C(=O)CNC(=O)[C@H](C)NC(=O)[C@H](Cc1c[nH]cn1)NC(=O)[C@@H](N)C(C)C)C(=O)NCc1ccccc1 (H-VHAGPI-NHBn),59%
16,CC[C@H](C)[C@H](NC(=O)[C@@H]1CCCN1C(=O)CNC(=O)[C@H](C)NC(=O)[C@H](Cc1c[nH]cn1)NC(=O)CC(C)C)C(=O)NCc1ccccc1 (Isovaleryl-HAGPI-NHBn),99%
17,CC(C)CC(=O)N[C@@H](Cc1c[nH]cn1)C(=O)N[C@@H](C)C(=O)NCC(=O)N1CCC[C@H]1C(=O)NC1(C(=O)NCc2ccccc2)CCCC1 (Isovaleryl-HAGP[Ac5c]-NHBn),57%
18,CC(C)CC(=O)N[C@@H](Cc1c[nH]cn1)C(=O)NC(C)(C)C(=O)NCC(=O)N1CCC[C@H]1C(=O)NC1(C(=O)NCc2ccccc2)CCCC1 (Isovaleryl-H[Aib]GP[Ac5c]-NHBn),50%
19,CC[C@H](C)[C@H](NC(=O)[C@@H]1CCCN1C(=O)CNC(=O)[C@H](C)NC(=O)[C@H](Cc1c[nH]cn1)NC(=O)[C@@H](NC(=O)CCC(=O)O)C(C)C)C(=O)N[C@@H](C)C(N)=O (Suc-VHAGPIA-NH2),13%

# Reference: ChEMBL document CHEMBL1132932, “Design of a Gag pentapeptide analogue that binds human cyclophilin A more efficiently than the entire capsid protein: new insights for the development of novel anti-HIV-1 drugs” (J Med Chem, 2000)
